Screening results: PubChem BioAssay, Sanford-Burnham Center for Chemical Genomics
EBI2 block: blocks human EBI2 receptor beta-arrestin signaling; AID 651636; P32249; EBI2 beta-arrestin recruitment, luminescence, 7a,25-OHC stimulated; inhibition, % at 5 µM; actives 0.81% (n = 360,000); in the data active = inhibition above about 38%;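 also: enzyme fragment complementation signal reports receptor beta-arrestin coupling in cells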
Target sequence (P32249 whole entry, looked up, the tested form may be a part): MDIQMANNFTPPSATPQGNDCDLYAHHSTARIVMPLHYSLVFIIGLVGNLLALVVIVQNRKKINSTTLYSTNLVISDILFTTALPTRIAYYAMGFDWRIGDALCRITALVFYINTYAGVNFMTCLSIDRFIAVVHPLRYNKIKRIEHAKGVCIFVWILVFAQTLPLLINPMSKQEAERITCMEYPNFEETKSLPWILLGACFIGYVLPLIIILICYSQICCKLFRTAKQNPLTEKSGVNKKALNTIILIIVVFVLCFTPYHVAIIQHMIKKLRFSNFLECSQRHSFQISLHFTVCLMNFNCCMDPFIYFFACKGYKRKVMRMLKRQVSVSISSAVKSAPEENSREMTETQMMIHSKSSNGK
CCR6 antagonist: CCR6 (human) receptor antagonism; P51684; CHO-K1 CCR6 PathHunter beta-arrestin, luminescence, CCL20-stimulated; inhibition, % at 20 µM; actives 0.49% (n = 340,000); AID 493098;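 active = compounds whose inhibition of the agonist-driven luminescence signal at 20 µM reaches about 50%, limit read from the data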;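 also: cells stimulated with CCL20 at 14 nM final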
CXCR6 block: CXCR6 (human) receptor inhibition; inhibition, % at 20 µM; actives 0.36% (n = 360,000); CHO-K1 PathHunter CXCR6 beta-arrestin, luminescence; AID 602244; O00574; in the data active = inhibition above about 34%, passing the limit was not always enough;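 also: antagonist mode with CXCL16 agonist at 10 nM final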
APJ antagonist: blocks the human apelin receptor APJ | P35414 | CHO-K1 APJ beta-arrestin complementation, luminescence | inhibition, % at 20 µM | actives 0.32% (n = 330,000) | AID 2521;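 active = inhibition above about 40% at 20 µM, limit read from the data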;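 also: cells challenged with 10 nM apelin-13 agonist together with compound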
APJ agonist: agonists of human APJ apelin receptor; P35414; CHO-K1 APJ PathHunter beta-arrestin, luminescence; 0% DMSO wells, 100% apelin; activation, % at 20 µM; actives 0.11% (n = 330,000); AID 2520;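 active = activation more than six SD over the plate average, tested at 20 µM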
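Test system: CHO-K1 APJ beta-arrestin complementation cell line. Amount: cell density 1000 per well. Controls: DMSO negative, 10 nM Apelin-13 positive. Signal: luminescent beta-gal fragment complementation, chemiluminescent substrate. Read-out basis: agonist-driven arrestin binding to APJ. Timing: compound stimulation 90 min at 25 °C, detection 60 min.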
EBI2 conf: confirmation of human EBI2 receptor antagonists. shares compounds with EBI2 block. EBI2 beta-arrestin luminescence, 7a,25-OHC antagonism. inhibition, % at 5 µM. actives 29% (n = 2,400). AID 651997;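 active = inhibition of at least 50%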
EBI2 ag: activates EBI2, counter-screen for EBI2 antagonists. shares compounds with EBI2 block. EBI2-expressing cells, agonist mode, luminescence, 60 min; 0% vehicle, 100% 7α,25-dihydroxycholesterol control. activation, % at 5 µM. 2,400 tested, under 10 active;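 active = activation of at least 50%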
bGal counter: beta-galactosidase inhibition counter-screen | shares compounds with EBI2 block | purified beta-galactosidase, luminescent Galacton Star, 15 min | inhibition, % at 5 µM | actives 1% (n = 2,400);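 active = replicate-average signal at least 3 plate SD below neutral wells, shown as high inhibition, flagging enzyme-inhibiting false positives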;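 also: higher means stronger loss of beta-gal luminescence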
Hits are given with their value; 0 = inactive; - = not tested or not shown. Sampled rows, rich in hits. Any-hit rate of the full collection: about 1.5%.

SMILES	EBI2 block	CCR6 antagonist	CXCR6 block	APJ antagonist	APJ agonist	EBI2 conf	EBI2 ag	bGal counter
Nc1ccc(-c2nc3ccccc3o2)cc1	0	0	0	0	0	-	-	-
O=C(c1cc2cc(F)ccc2[nH]1)N1CCC(Cc2ccccc2)CC1	88	0	0	0	0	63	0	0
COc1ccc(CNc2oc(COc3ccccc3Cl)nc2C#N)cc1	0	0	0	0	0	-	-	-
CC(=O)Nc1ccc(NC(=O)c2nc(S(=O)(=O)Cc3ccccc3)ncc2Cl)cc1	0	0	0	0	0	-	-	-
CC1CC(C)CN(S(=O)(=O)c2ccc(NC(=S)NC(=O)c3ccccc3)cc2)C1 (stereo unspecified)	46.8	0	0	0	0	0	0	0
Cc1ccc(Nc2ccc(C(=O)NCCc3ccccc3)cn2)cc1	83	0	0	0	0	58	0	0
CCOc1ccc(C(=O)N2CCC(C(=O)c3ccc4c(c3)OCCO4)CC2)cc1	81.0	0	0	0	0	55.9	0	0
COc1ccccc1-n1c(SCC(=O)NC(C)(C)C)nc(O)cc1=O	0	0	0	0	0	-	-	-
N#Cc1ccc(CC(=O)c2ccccc2)[nH]c1=O	0	0	0	-	-	-	-	-
CCOc1cc(CNc2ccccc2)cc(Br)c1OCc1ccc(F)cc1	48.6	0	0	0	0	0	0	0
O=C(COc1ccc(Br)cc1)N1CCN(c2ccccc2)CC1	82	0	0	0	0	67	0	0
COc1ccc(-c2csc(NC(C)=O)n2)cc1OC	0	0	0	0	0	-	-	-
c1ccc(Oc2ncnc3oc(-c4ccccc4)cc23)cc1	50.1	0	0	0	0	0	0	0
C[C@@H](c1ccccc1)N1C[C@H](COCc2ccccc2)Oc2cc(N3CCC[C@@H]3CO)ccc2S1(=O)=O	0	-	0	-	-	-	-	-
Cc1cccc(N(C(=O)c2snc(C(N)=O)c2N)C(C(=O)NC2CCCC2)c2ccc(C)o2)c1 (stereo unspecified)	51	0	0	0	0	56	0	0
CSc1nc(N)nc2c1ncn2CC(=O)NCc1ccc2[nH]ccc2c1	0	0	0	0	0	-	-	-
N#Cc1ccccc1Sc1ccccc1C(=O)Nc1ccc2ccccc2c1	0	0	0	0	0	-	-	-
CCCCN(C(=O)c1cc(-c2ccco2)nc2ccccc12)c1c(N)n(CCC)c(=O)[nH]c1=O	0	0	0	0	0	-	-	-
Cc1ccc(C(=O)CC(=O)c2ccc(C(C)(C)C)cc2)cc1	0	0	0	0	0	-	-	-
CC(NC(=O)/C=C/c1ccco1)c1nc2ccccc2n1Cc1ccccc1F (stereo unspecified)	0	0	0	0	0	-	-	-
Cc1ccccc1OCCC(=O)N1CCN(S(=O)(=O)c2ccc(Br)cc2)CC1	43.8	0	0	0	0	0	0	0
CN1c2ccccc2C2(C)CCCC3=Cc4cccc([N+](=O)[O-])c4OC312 (stereo unspecified)	41	0	0	0	0	0	0	0
CNC(=S)N1N=C(c2ccc(OC)cc2)CC1c1ccc(N(C)C)cc1 (stereo unspecified)	87	0	0	0	0	81	0	0
CCc1nc2c(OCc3cc(Cl)cc(Cl)c3)cccn2c1N(C)C(=O)Nc1ccccc1OC	0	-	0	-	-	-	-	-
COc1ccc(OCC(=O)N2CCN(C(=O)COc3ccc(Br)cc3)CC2)cc1	80	0	0	0	0	56	0	0
SMILES	EBI2 block	CCR6 antagonist	CXCR6 block	APJ antagonist	APJ agonist	EBI2 conf	EBI2 ag	bGal counter
Cc1ccc(C(=O)C2CCN(C(=O)c3ccc(C)cc3)CC2)cc1	57	0	0	0	0	0	0	0
O=C(COc1ccc2cc(Br)ccc2c1)N1CCOCC1	62	0	0	0	0	0	0	0
O=[N+]([O-])c1ccc(N/N=C/c2cn(-c3ccccc3)nc2-c2ccccc2)cc1	44.3	0	0	0	0	0	0	0
O=C(OCc1nnc(-c2ccccc2)o1)c1cccc(-n2cnnn2)c1	0	0	0	0	0	-	-	-
COc1ccc(-n2ncc3c(=O)n(CC(=O)NC(C)C)cnc32)cc1	0	0	0	0	0	-	-	-
COC(=O)c1ccc(C2C(Oc3ccccc3)C(=O)N2CCc2ccc(F)cc2)cc1 (stereo unspecified)	53	0	0	0	0	0	0	0
COc1cc2ccccc2cc1C(=O)Nc1ccc(Cc2ccncc2)cc1	47.9	0	0	0	0	0	0	0
CCC[N+](CC#Cc1ccccc1)(CCC)CC(=O)OC	0	0	0	0	0	-	-	-
O=C(CN1CCN(c2ncccn2)CC1)NCc1ccccc1	0	0	0	0	0	-	-	-
COc1cc2nc(CN3CCN(S(=O)(=O)c4ccccc4)CC3)[nH]c(=O)c2cc1OC	47	0	0	0	0	0	0	0
COc1ccc2cc(C(=O)N3CCC(Cc4ccccc4)CC3)[nH]c2c1	77	0	0	0	0	53	0	0
O=C(/C=C/c1ccccc1)N1CCN(Cc2nc3ccccc3c(=O)[nH]2)CC1	72	0	0	0	0	75	0	0
COC(=O)c1cc(=O)n(-c2ccccc2)c(=Nc2ccccc2)s1	0	0	0	0	0	-	-	-
CC1CCCCN1C(=S)NC(=O)c1cc(Br)ccc1Cl (stereo unspecified)	0	0	0	0	0	-	-	-
CS(=O)(=O)N(CC(=O)NC1CCCCC1)Cc1ccc(F)cc1	0	0	0	0	0	-	-	-
COc1ccccc1NC(=O)c1ccc2c(c1)N(CC#N)C(=O)C(C)(C)O2	0	0	0	0	0	-	-	-
COc1ccc(OCC(=O)N2CCN(c3nnc(-c4ccccc4)c4ccccc34)CC2)cc1	91.7	0	0	0	0	79.8	0	0
N#Cc1ccc(C(=O)N2CCN(S(=O)(=O)c3ccc(Cl)s3)CC2)cc1	56	0	0	0	0	0	0	0
CN1C2C=C3C(C#N)=C(N)C(C#N)(C#N)C(c4ccc(Br)cc4)C3C1CC2 (stereo unspecified)	51	0	0	0	0	59	0	0
Cc1ccc(C)c(N2CCN(C(=O)c3ccc4nc(-c5ccco5)c(-c5ccco5)nc4c3)CC2)c1	44	0	0	0	0	0	0	0
S=C(NCCCc1cnc[nH]1)NCCCN(Cc1ccc(Cl)cc1)c1ccc(Br)cn1	0	-	0	-	-	-	-	-
Cc1ccc(C(=O)N2CCN(S(=O)(=O)N3CCCCCC3)CC2)cc1	0	0	0	0	0	-	-	-
